How the values were obtained:
[1] = test system: Mus musculus; assay: Antinociceptive activity was determined using the mouse acetylcholine-induced abdominal constriction test followed by subcutaneous administration; type: functional; conditions: Abdomen, sc
Summary of the method: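 Mice received each compound by subcutaneous injection and were scored in the acetylcholine-induced abdominal constriction test. An ED50 in mg/kg was determined for each compound.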

[2] = biological target: Kappa-type opioid receptor (Cavia porcellus) (UniProt P41144); assay: pKa value was measured against opioid receptor kappa
Chain of Kappa-type opioid receptor (Cavia porcellus) (P41144 whole entry): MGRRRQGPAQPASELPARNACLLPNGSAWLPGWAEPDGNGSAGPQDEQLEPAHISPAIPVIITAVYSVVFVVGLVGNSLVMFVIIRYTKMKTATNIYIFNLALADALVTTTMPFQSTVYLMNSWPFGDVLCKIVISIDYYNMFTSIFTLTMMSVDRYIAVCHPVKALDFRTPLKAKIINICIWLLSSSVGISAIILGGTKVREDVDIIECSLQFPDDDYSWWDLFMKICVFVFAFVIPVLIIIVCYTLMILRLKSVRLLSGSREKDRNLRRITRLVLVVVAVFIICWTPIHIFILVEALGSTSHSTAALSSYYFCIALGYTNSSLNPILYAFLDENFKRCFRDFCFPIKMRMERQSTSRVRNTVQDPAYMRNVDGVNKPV
Summary of the method: (§1)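 pKa was found by titration of the compound at a sample concentration of 0.002 M in 10% methanol-water solvent.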

[3] = biological target: T1, Kappa-type opioid receptor (Homo sapiens, UniProt P41145); assay: Opioid receptor kappa 1 agonist potency in vitro using rabbit vas deferens(LVD) preparation; type: functional, Oryctolagus cuniculus; conditions: target entry is the homologue from another species
T1 sequence (P41145 whole entry): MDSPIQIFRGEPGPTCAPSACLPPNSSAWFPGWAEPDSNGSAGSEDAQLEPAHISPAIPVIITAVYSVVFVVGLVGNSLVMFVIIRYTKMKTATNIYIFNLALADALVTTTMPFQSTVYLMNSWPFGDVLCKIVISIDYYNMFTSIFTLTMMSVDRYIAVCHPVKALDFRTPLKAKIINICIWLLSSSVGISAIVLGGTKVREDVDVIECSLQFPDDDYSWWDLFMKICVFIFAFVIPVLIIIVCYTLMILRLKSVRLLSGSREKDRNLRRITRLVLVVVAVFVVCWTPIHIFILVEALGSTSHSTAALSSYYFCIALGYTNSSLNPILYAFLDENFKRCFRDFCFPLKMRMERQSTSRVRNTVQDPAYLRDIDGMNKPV
Summary of the method: (§2)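 Isolated rabbit vas deferens (LVD) was used as an in vitro kappa-agonist bioassay. Potency is given as an IC50 in nM, the mean of two independent determinations, with individual values typically within ±10% of the mean. Compounds were tested as racemates.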

[4] = biological target: Kappa-type opioid receptor (Cavia porcellus) (UniProt P41144); assay: pKa value was measured against kOpioid receptor kappa 1; summary of the method: as §1
[5] = biological target: T1, Kappa-type opioid receptor; assay: Kappa-opioid receptor agonist potency in vitro using rabbit vas deferens(LVD) preparation; type: functional, Oryctolagus cuniculus; conditions: target entry is the homologue from another species; summary of the method: as §2
[6] = biological target: T1, Kappa-type opioid receptor; assay: Opioid receptor kappa agonist potency in vitro using rabbit vas deferens(LVD) preparation; type: functional, Oryctolagus cuniculus; conditions: target entry is the homologue from another species; summary of the method: as §2
[7] = biological target: Kappa-type opioid receptor (Cavia porcellus) (UniProt P41144); assay: pKa value was measured against Opioid receptor kappa 1; summary of the method: as §1

| Structure (SMILES) | ED50 [1] [mg/kg] | further results |
| --- | --- | --- |
| C=C1CCN(CC2CCCCN2C(=O)Cc2ccc(Cl)c(Cl)c2)C1 (stereo unspecified) | 0.05 | pKa [2]: 7.7 |
| COC(=O)/C=C1/CCN(CC2CCCCN2C(=O)Cc2ccc(Cl)c(Cl)c2)C1 (stereo unspecified) | 0.07 |  |
| O=C(Cc1ccc(Cl)c(Cl)c1)N1CCCCC1CN1CC=CCC1 (stereo unspecified) | 0.009 |  |
| NC(=O)[C@@H]1CCN(C(=O)Cc2ccc(Cl)c(Cl)c2)[C@H](CN2CCCC2)C1 | > 10 |  |
| O=C(Cc1ccc(Cl)c(Cl)c1)N1CC2(CC[C@H]1CN1CCCC1)OCCO2 | 1.1 |  |
| O=C1CCN(CC2CCCCN2C(=O)Cc2ccc(Cl)c(Cl)c2)CC1 (stereo unspecified) | > 10 |  |
| COC(=O)/C=C1\CCN(CC2CCCCN2C(=O)Cc2ccc(Cl)c(Cl)c2)C1 (stereo unspecified) | 6.6 |  |
| COC(=O)[C@@H]1CCN(C(=O)Cc2ccc(Cl)c(Cl)c2)[C@H](CN2CCCC2)C1 | > 10 |  |
| O=C(Cc1ccc(Cl)c(Cl)c1)N1CC[C@@H](O)C[C@H]1CN1CCCC1 | 0.27 | IC50 [3]: 120 nM |
| C[C@@H]1CCC[C@@H](CN2CCCC2)N1C(=O)Cc1ccc(Cl)c(Cl)c1 | 0.4 |  |
| O=C(Cc1ccc(Cl)c(Cl)c1)N1CCCCC1CN1CCCC1 (stereo unspecified) | 0.03 | pKa [4]: 9; IC50 [5]: 11 nM |
| O=C(Cc1ccc(Cl)c(Cl)c1)N1[C@@H](CO)CCC[C@H]1CN1CCCC1 |  | IC50 [6]: 2200 nM |
| C=CCC1(CN2CCCC2)CCCCN1C(=O)Cc1ccc(Cl)c(Cl)c1 (stereo unspecified) | 2.4 |  |
| O=C(Cc1ccc(Cl)c(Cl)c1)N1CCCCC1CN1CCCCC1 (stereo unspecified) | 0.24 |  |
| C=C1CCN(CC2CCCCN2C(=O)Cc2ccc(Cl)c(Cl)c2)CC1 (stereo unspecified) |  | IC50 [3]: 550 nM |
| COC(=O)C1=CCCN(CC2CCCCN2C(=O)Cc2ccc(Cl)c(Cl)c2)C1 (stereo unspecified) | 0.41 |  |
| O=C(Cc1ccc(Cl)c(Cl)c1)N1CCC[C@@H](O)[C@H]1CN1CCCC1 | 1.7 |  |
| O=C(Cc1ccc(Cl)c(Cl)c1)N1CCCCC1CN1CCCO1 (stereo unspecified) | 0.38 |  |

| Structure (SMILES) | ED50 [1] [mg/kg] | further results |
| --- | --- | --- |
| O=C(Cc1ccc(Cl)c(Cl)c1)N1CCC2(CC1CN1CCCC1)OCCO2 (stereo unspecified) | 0.001 |  |
| CN(C)CC1CCCCN1C(=O)Cc1ccc(Cl)c(Cl)c1 (stereo unspecified) | 0.064 | IC50 [3]: 102 nM |
| O=C(Cc1ccc(Cl)c(Cl)c1)N1CCCCC1CN1CC=CC1 (stereo unspecified) | 0.04 | IC50 [3]: 3.5 nM |
| C[C@H]1CCC[C@@H](CN2CCCC2)N1C(=O)Cc1ccc(Cl)c(Cl)c1 | 0.034 |  |
| O=C(Cc1ccc(Cl)c(Cl)c1)N1CCCCC1CN1CCC2(CC1)OCCO2 (stereo unspecified) | > 10 |  |
| O=C1CC[C@@H](CN2CCCC2)N(C(=O)Cc2ccc(Cl)c(Cl)c2)C1 | 0.91 |  |
| O=C(Cc1ccc(Cl)c(Cl)c1)N1CC[C@H](O)C[C@H]1CN1CCCC1 | 1.4 |  |
| O=C(Cc1ccc(Cl)c(Cl)c1)N1CCCCC1CN1CCC(O)C1 (stereo unspecified) | 0.01 | pKa [2]: 8.1 |
| C=C1CCCN(C(=O)Cc2ccc(Cl)c(Cl)c2)C1CN1CCCC1 (stereo unspecified) | 0.11 |  |
| O=C1CCCN(C(=O)Cc2ccc(Cl)c(Cl)c2)C1CN1CCCC1 (stereo unspecified) | 3.4 |  |
| O=C1CCN(C(=O)Cc2ccc(Cl)c(Cl)c2)C(CN2CCCC2)C1 (stereo unspecified) | 0.018 |  |
| N#C/C=C1\CCN(CC2CCCCN2C(=O)Cc2ccc(Cl)c(Cl)c2)C1 (stereo unspecified) | > 10 | IC50 [3]: 690 nM |
| O=C(Cc1ccc(Cl)c(Cl)c1)N1CCC[C@H](O)[C@H]1CN1CCCC1 | 3.6 |  |
| O=C(Cc1ccc(Cl)c(Cl)c1)N1CCC2(CC1CN1CCCC1)SCCS2 (stereo unspecified) | 0.025 |  |
| N#C/C=C1/CCN(CC2CCCCN2C(=O)Cc2ccc(Cl)c(Cl)c2)C1 (stereo unspecified) | 0.19 | IC50 [3]: 0.12 nM |
| O=C1CCN(CC2CCCCN2C(=O)Cc2ccc(Cl)c(Cl)c2)C1 (stereo unspecified) | 0.06 | pKa [7]: 5.3; IC50 [3]: 0.2 nM |
| COC(=O)[C@@H]1CCC[C@@H](CN2CCCC2)N1C(=O)Cc1ccc(Cl)c(Cl)c1 | 0.43 |  |

— ChEMBL document CHEMBL1126150, “New kappa-receptor agonists based upon a 2-[(alkylamino)methyl]piperidine nucleus” (J Med Chem, 1992)
